# CYP2C19 activ: human CYP2C19 activators, primary screen, biochemical, luminescence. AID 1025, 2008. activation factor at 5 µM. recombinant CYP2C19, luciferin-H EGE luminescence; active compounds read high; 0 = fully inhibited enzyme, 1 = untreated enzyme. 96,000 tested, under 10 active. Cytochrome P450 2C19 (Homo sapiens), P33261;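 active = activation factor of at least 2 at 5 µM in the primary screen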;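 note: 0 = wells with 2.5 mM tranylcypromine and 1 = vehicle-only wells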
# CYP2C9 activ: human CYP2C9 activators, primary screen, biochemical, luminescence | activation factor at 5 µM | 1.4% of 96,000 active | AID 1024, 2008 | recombinant CYP2C9, luciferin-H conversion; active compounds read high; factor 1 = untreated enzyme, 0 = blocked | Cytochrome P450 2C9 (Homo sapiens), P11712;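 active = activation factor of 2 or more for CYP2C9 at a 5 µM dose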;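 note: 0 = sulfaphenazole-blocked wells and 1 = vehicle-only wells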
# Target sequence (P11712 whole entry, looked up): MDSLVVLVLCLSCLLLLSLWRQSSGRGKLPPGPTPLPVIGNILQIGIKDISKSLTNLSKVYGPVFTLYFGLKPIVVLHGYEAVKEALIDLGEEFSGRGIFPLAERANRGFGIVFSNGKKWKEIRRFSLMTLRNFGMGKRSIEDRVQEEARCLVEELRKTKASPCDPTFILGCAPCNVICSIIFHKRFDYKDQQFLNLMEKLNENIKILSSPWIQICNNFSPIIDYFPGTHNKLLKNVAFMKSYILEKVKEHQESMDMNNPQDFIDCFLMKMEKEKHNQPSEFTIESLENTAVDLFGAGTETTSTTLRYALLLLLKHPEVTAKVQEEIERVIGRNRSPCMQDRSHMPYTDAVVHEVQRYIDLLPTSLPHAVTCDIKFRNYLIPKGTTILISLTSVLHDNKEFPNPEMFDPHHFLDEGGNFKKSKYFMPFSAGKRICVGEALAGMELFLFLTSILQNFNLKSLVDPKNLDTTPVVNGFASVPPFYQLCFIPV
# Rev-RRE block: HIV-1 Rev-RRE binding inhibitors, primary screen, biochemical, FRET, protein-RNA interaction | P05866 | Rev peptide-RRE RNA binding | AID 704, 2007 | inhibition, % at 8 µM | 0.79% of 97,000 active;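 active = inhibition above the screen-wide mean plus 3 SD, cut at about 35% in these data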;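 note: 0% = median DMSO wells and 100% = median Neomycin B control wells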
# Target sequence (P05866 whole entry, looked up): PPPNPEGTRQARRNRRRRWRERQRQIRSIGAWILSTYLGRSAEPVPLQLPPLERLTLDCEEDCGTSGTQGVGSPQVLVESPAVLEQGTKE
#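 Material: labelled RRE RNA duplex and labelled Rev peptide / Buffer or medium: HEPES pH 7.5 salt buffer with EDTA / Compound dosing: single point, 8 µM final nominal compound concentration / Benchmarks: DMSO low control, neomycin B high control / Timing: 5 min preincubation and 15 min binding, 25 °C / Technique: FRET fluorescence readout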
# CYP2C9 inhib: blockers of cytochrome P450 2C9 activity – biochemical, luminescence, ADME assay, primary screen; P11712; CYP2C9 Supersomes, luciferin-H conversion; inhibition, % at 5 µM; 20% of 96,000 active; AID 777, 2007;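 active = blocking of liver enzyme CYP2C9 beyond about 50% at 5 µM, limit read from the data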
# Cav32 inh: Cav3.2 calcium influx blockers – cell-based, Fluo-4 calcium fluorescence, FDSS, MLSMR library, primary screen; Voltage-dependent T-type calcium channel subunit alpha-1H (Homo sapiens), O95180; Cav3.2-expressing cells; active compounds read low; B-score at 10 µM; 4% of 100,000 active; AID 449739, 2010;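 active = single-dose well whose peak fluorescence ratio is a statistical outlier from its plate by either plate-standardised score or position-corrected B-score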
# CYP2C19 inhib: blockers of cytochrome P450 2C19 activity – biochemical, luminescence, ADME assay, primary screen | P33261 | CYP2C19 Supersomes, luciferin-H EGE luminescence, 30 min | inhibition, % at 5 µM | 21% of 96,000 active | AID 778, 2007;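 active = CYP2C19 inhibition above a set limit at 5 µM in the primary screen, cut at about 50% in these data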;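 note: plate controls were negative control wells for no effect and 2.5 mM tranylcypromine positive control for full effect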
# * marks the source's active call; other numbers are inactive results; · = no result given. Shown are actives, neighbours in structure and some others; about 27% of the full set was active somewhere.
SMILES,CYP2C19 activ,CYP2C9 activ,Rev-RRE block,CYP2C9 inhib,Cav32 inh,CYP2C19 inhib
O=C(N/N=C/c1c[nH]c2ccc(Br)cc12)c1ccn(Cc2ccc(Cl)cc2)n1,0.7,0.5,5,48,·,30
C/C(Cn1nnc([N+](=O)[O-])n1)=N\NC(=O)c1ccccc1,0.9,1.1,11,-10,-2.7,12
COc1cccc(Oc2cnc(N)nc2-c2ccc(OC)cc2O)c1,0.2,0.2,11,79*,-3.9,76*
COC(=O)c1nn2c(C(F)(F)F)cc(-c3ccc(Br)o3)nc2c1Br,0.9,0.8,7,22,-0.23,5
C[C@@H]1C[C@H](Nc2ccccc2)c2ccccc2N1C(=O)c1cccnc1,0.2,0.6,1,38,-0.72,84*
COc1ccc(C(=O)NCC(c2cccnc2)N2CCN(c3ccccc3)CC2)cc1OC (stereo not given),·,·,·,·,-0.19,·
CC1CN(C(=O)Nc2ccc3snnc3c2)c2ccccc21 (stereo not given),0.3,0.2,·,81*,-1.9,71*
CCOc1ccc(C2C(C#N)=C(N)N3C(=C2C#N)Sc2ccccc23)cc1 (stereo not given),0.9,0.8,·,20,-1.3,8
Cc1onc(-c2ccccc2Cl)c1C(=O)N1CCCc2ccccc21,0.3,0.8,11,16,-1.2,68*
O=S(=O)(Nc1ccc(-n2cccc2)cc1)c1ccc(Cl)cc1Cl,0,0,10,100*,-2.2,100*
CCOC(=O)c1sc2nc3n(c(=O)c2c1C)CCCCC3,0.3,0.4,11,57*,-0.12,74*
O=C(C1=C(O)C(=O)N(Cc2ccco2)C1c1cccnc1)c1cc2ccccc2o1 (stereo not given),1,0.8,7,25,0.49,-5
c1ccc2c(c1)ncn2CCn1cnc2ccccc21,1,0.9,·,6,1.1,0
COc1ccc(N2C(=O)C(Cl)=C(N(CCO)Cc3ccccc3)C2=O)cc1,0,0,6,98*,-1.6,97*
COC(=O)c1ccc(C)c(NC(=O)Cn2cnc3ccccc3c2=O)c1,0.2,0,2,99*,0.02,82*
CCCc1[nH]nc2c1C(c1cccc(OC(=O)c3ccco3)c1)C(C#N)=C(N)O2 (stereo not given),1.1,0.7,16,26,-2.5,-6
O=C(COC(=O)CNC(=O)c1ccco1)Nc1ccc(Cl)cn1,0.5,0.5,4,48,-0.42,54*
CCOC(=O)c1cnc2c(C(F)(F)F)cccc2c1N1CCOCC1,0.3,0.5,5,50,·,68*
CC(C)C(NC(=O)c1ccccc1)C(=O)NC1=NCCS1 (stereo not given),0.7,0.8,2,16,0.76,31
CCOC(=O)N1CCN(Cc2nc3c(c(=O)n(C)c(=O)n3C)n2Cc2cc(C)ccc2C)CC1,0.7,0.9,·,12,·,27
CCOC(=O)N1CCN(Cc2nc(-c3ccc(C)cc3)no2)CC1,1,0.9,10,6,0.36,1
Cc1ccc(C2(C(F)(F)F)NC(=O)N3CCN=C3S2)cc1 (stereo not given),0.2,1,-2,-4,-0.084,76*
N#Cc1ccc(-c2ccc(Cl)cc2)nc1SCC(=O)c1cccc(Cl)c1,1,0.9,25,12,-1.3,3
Cc1ccc(-n2c(-c3ccccc3)nnc2-c2cccs2)cc1,·,·,3,·,-0.36,·
O=C(C1CCCN(S(=O)(=O)c2cccc3nonc23)C1)N1CCC(Cc2ccccc2)CC1 (stereo not given),0.5,1.8,7,-79,·,51*
SMILES,CYP2C19 activ,CYP2C9 activ,Rev-RRE block,CYP2C9 inhib,Cav32 inh,CYP2C19 inhib
O=C(Cc1ccccc1)NCCc1cccc(Cl)c1,0.3,0.5,-4,48,0.052,71*
Cc1ccc(C)c(NS(=O)(=O)c2cc(C(N)=O)ccc2C)c1,0.2,1,10,2,-0.01,76*
CCN(CC)C(=O)C(=O)c1cccn1-c1ccccc1C#N,0.8,1.1,9,-7,0.0087,18
O=C(Nc1ccc(Cl)cc1)C(c1ccccc1)N(CCO)CCO (stereo not given),0.4,0.3,-4,66*,-0.074,63*
CC(C)NS(=O)(=O)c1ccc(CCC(=O)O)cc1,0.9,1.1,5,-9,0.23,9
O=C1CC(C(=O)Nc2ccccc2C(=O)O)C(c2ccccc2)O1 (stereo not given),1,0.1,2,94*,-0.83,3
O=C(Cn1cnc2ccccc2c1=O)Nc1ccc2c(c1)CCC2,0.7,0.6,5,40,-1.1,30
O=C(CSc1ccc(Cl)cc1)N1CCN(c2ncc(C(F)(F)F)cc2Cl)CC1,0.6,0.2,7,81*,-3.8*,43
CN(C)c1ccc(-c2nc3ccccc3n2C)cc1,0.4,0.7,0,33,0.11,56*
COc1ccc(OC)c(S(=O)(=O)NC(C)(C)C)c1,0.5,0.8,4,20,-0.036,52*
CCC(=O)Nc1cc(-c2nn(C)c(=O)c3ccccc23)ccc1OC,0.6,0.8,3,15,0.0097,40
COc1cc(C(=O)Oc2ccccc2)ccc1OCc1c(C)noc1C,1,1,-3,3,-0.0095,4
CC#CCN1c2ccccc2[C@]23C[C@@H](C(=O)OC)N(C(=O)NC4CCCCC4)C2=NC(C(=O)OC)=C(C(=O)OC)[C@H]13,·,·,·,·,-0.74,·
O=C(CN1CCN(c2ccc(Cl)cc2)CC1)Nc1ccc(F)c(F)c1,0.7,0.5,14,46,-1.9,26
CCN(CCNC(=O)Cn1c(=O)sc2ccccc21)c1ccccc1,0.3,0.9,·,6,0.5,68*
Nc1c(C(O)(C(F)(F)F)C(F)(F)F)cc(C(O)(C(F)(F)F)C(F)(F)F)c2ccccc12,·,·,19,·,-0.04,·
COc1ccc(S(=O)(=O)NCCSCc2cccs2)cc1,0.1,0.7,12,28,-5.2,94*
Brc1ccc(Oc2nsnc2N2CCOCC2)cc1,0.1,0.8,10,24,-0.63,89*
CC(=O)CCc1c(C)[nH]c2ccccc2c1=O,1.1,2.2*,4,-117,0.91,-7
O=C(Nc1nc2ccccc2s1)C1CCCO1 (stereo not given),0.6,0.8,3,18,0.95,40
CNc1c([N+](=O)[O-])cnn1-c1ccc(Cl)cc1,0.6,0.8,9,17,-0.012,42

# From PubChem BioAssay
